Test results taken from ChEMBL document CHEMBL1149101, “New antibacterial agents derived from the DNA gyrase inhibitor cyclothialidine” (J Med Chem, 2004).
≈ marks a conversion by molar mass, not a printed value.

How the values were obtained:
[1] = test system: Enterococcus faecalis; experiment: Minimum inhibitory concentration against Enterococcus faecalis 6; assay type: functional
How it was run: (§1)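 NCCLS agar dilution on Mueller–Hinton agar, compound incorporated into melted medium at 50 °C. Inoculum about 10⁴ CFU/spot from diluted overnight cultures, multipoint-applied.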

[2] = test system: Escherichia coli; experiment: Minimum inhibitory concentration against Escherichia coli 25922; assay type: functional; how it was run: as §1
[3] = molecular target: T1, DNA gyrase (Escherichia coli) (UniProt P0AES6+P0AES4)
[4] = test system: Neisseria meningitidis; experiment: Minimum inhibitory concentration against Neisseria meningitides 69480; assay type: functional
How it was run: (§2)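 Agar dilution per NCCLS in BB2 agar + 1% Isovitalex + 7.5% sheep blood + menadione, compound added to melted medium at 50 °C. About 10⁴ CFU/spot from diluted overnight cultures, multipoint-inoculated.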

[5] = test system: Staphylococcus aureus; experiment: Minimum inhibitory concentration against Staphylococcus aureus ATCC 25923; assay type: functional; how it was run: as §1
[6] = test system: Stenotrophomonas maltophilia; experiment: Minimum inhibitory concentration against Xanthomonas maltophilia AC739; assay type: functional; how it was run: as §1
[7] = test system: Staphylococcus epidermidis; experiment: Minimum inhibitory concentration against Staphylococcus epidermidis 16/2; assay type: functional; how it was run: as §1
[8] = test system: Staphylococcus aureus; experiment: Minimum inhibitory concentration against Staphylococcus aureus Smith; assay type: functional; how it was run: as §1
[9] = molecular target: T1, DNA gyrase (Escherichia coli); experiment: Maximum noneffective concentration against Escherichia coli DNA gyrase; assay type: protein-complex assay
How it was run: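 Gyrase A2B2 complex reconstituted from equimolar subunits (25 °C, 0.5 h). Relaxed pUC18 DNA incubated with enzyme at 37 °C for 0.5 h, compound 0.001–100 μg/mL. Products resolved on 0.8% agarose gel. MNEC, read visually, is the highest concentration still allowing complete plasmid supercoiling.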

[10] = test system: Staphylococcus aureus; experiment: Minimum inhibitory concentration against Staphylococcus aureus 887; assay type: functional; how it was run: as §2
[11] = test system: Micrococcus luteus; experiment: Minimum inhibitory concentration against Micrococcus luteus ATCC 8340; assay type: functional; how it was run: as §2
[12] = Range for minimum inhibitory concentration against Staphylococcus aureus; 0.06->64; assay type: functional
[13] = test system: Staphylococcus aureus; experiment: Minimum inhibitory concentration against Staphylococcus aureus; assay type: functional
[14] = test system: HeLa; experiment: Cytotoxicity in HeLa cells; assay type: cell-based
[15] = test system: Streptococcus pyogenes; experiment: Minimum inhibitory concentration against Streptococcus pyogenes b15; conditions: Streptococcus pyogenes; read-out: MIC
[16] = Range for minimum inhibitory concentration against Staphylococcus aureus 0.5->[…]; assay type: functional
[17] = Range for minimum inhibitory concentration against Staphylococcus aureus; 4->64; assay type: functional
[18] = Range for minimum inhibitory concentration against Staphylococcus aureus; 0.5->[…]; assay type: functional
[19] = Range for minimum inhibitory concentration against Enterococcus faecium; 2-8; assay type: functional
[20] = test system: Enterococcus faecalis; experiment: Minimum inhibitory concentration against Enterococcus faecalis; assay type: functional
How it was run: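 Agar dilution per NCCLS on Mueller–Hinton agar, strain E. faecalis 6 (listed as S. faecalis 6). Compound incorporated into melted medium at 50 °C just before pouring plates. Inoculum about 10⁴ CFU/spot from diluted overnight culture, applied with multipoint inoculator.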

[21] = Range for minimum inhibitory concentration against Enterococcus faecalis;4-8; assay type: functional
[22] = test system: Staphylococcus aureus; experiment: In vivo effective dose was determined in septicaemic mice (Staphylococcus aureus Smith) when administration iv; assay type: functional
How it was run: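 Compound given iv as a gelatine microsuspension at 1 and 3 h post-challenge, 5 mice per group. ED50 (mg/kg) from day-4 survival by probit analysis.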

[23] = Minimum inhibitory concentration against Enterococcus faecalis
[24] = Range for minimum inhibitory concentration against Enterococcus faecalis; 1-4; assay type: functional
[25] = species on record: Mus musculus; experiment: Percentage of binding to the mice plasma protein was determined; assay type: functional
[26] = Range for minimum inhibitory concentration against Staphylococcus aureus; 0.5-2; assay type: functional
[27] = Staphylococcus aureus, ATCC 25923, read-out: MIC
[28] = Staphylococcus aureus, read-out: MIC

Row | Structure (SMILES) | MIC [1] | MIC [2] | MIC [5, 27] | MIC [6] | MIC [7] | MIC [8, 28] | MIC50 [13] | MIC90 [13] | also measured
1 | COC(=O)[C@@H]1CSCc2c(O)cc(OC)c(C)c2C(=O)OCCC(=O)N1 | > 64 µg/mL | > 64 µg/mL | > 64 µg/mL | > 64 µg/mL | 8 µg/mL (≈ 20.9 µM) | 64 µg/mL (≈ 167 µM) | – | – | MNEC [3]: 0.25 µg/mL; MIC [4]: 32 µg/mL (≈ 83.5 µM); MIC [5]: 64 µg/mL (≈ 167 µM); MNEC [9]: 0.5 µg/mL; MIC [10]: > 64 µg/mL; MIC [11]: 16 µg/mL (≈ 41.7 µM)
2 | C[C@@H](O)[C@H]1C(=O)N2C(C(=O)O)=C(SCCNC=N)C[C@H]12 [IMIPENEM ANHYDROUS] | – | – | – | – | – | – | 4 µg/mL (≈ 13.4 µM) | 16 µg/mL (≈ 53.4 µM) | Range [12]: 64 µg/mL
3 | COC(=O)[C@@H]1CSCc2c(O)cc(OC)c(C)c2C(=O)OCCCCC(=O)N1 | 4 µg/mL (≈ 9.72 µM) | > 64 µg/mL | 4 µg/mL (≈ 9.72 µM) | 16 µg/mL (≈ 38.9 µM) | 1 µg/mL (≈ 2.43 µM) | 2 µg/mL (≈ 4.86 µM) | – | – | IC50 [14]: > 50 µg/mL; MNEC [3]: 0.05 µg/mL; MIC [15]: 4 µg/mL (≈ 9.72 µM); MIC [5]: 4 µg/mL (≈ 9.72 µM); MIC [8]: 2 µg/mL (≈ 4.86 µM)
4 | CN(C)[C@@H]1C(O)=C(C(N)=O)C(=O)[C@@]2(O)C(O)=C3C(=O)c4c(O)cccc4[C@@](C)(O)[C@H]3C[C@@H]12 [TETRACYCLINE] | – | – | – | – | – | – | > 16 µg/mL | > 16 µg/mL | Range [16]: 16 µg/mL
5 | COc1cccc(OC)c1C(=O)N[C@@H]1C(=O)N2[C@@H]1SC(C)(C)[C@@H]2C(=O)O [METHICILLIN] | – | – | – | – | – | – | 32 µg/mL (≈ 84.1 µM) | > 64 µg/mL | Range [17]: 64 µg/mL
6 | O=C(O)c1cn(C2CC2)c2cc(N3CCNCC3)c(F)cc2c1=O [CIPROFLOXACIN] | – | – | – | – | – | – | 0.5 µg/mL (≈ 1.51 µM) | > 16 µg/mL | Range [18]: 16 µg/mL
7 | CO[C@@H]1[C@@H](OC(N)=O)[C@@H](O)[C@H](Oc2ccc3c(O)c(NC(=O)c4ccc(O)c(CC=C(C)C)c4)c(=O)oc3c2C)OC1(C)C [NOVOBIOCIN] | 4 µg/mL (≈ 6.53 µM) | > 64 µg/mL | 0.25 µg/mL (≈ 0.408 µM) | > 64 µg/mL | 0.25 µg/mL (≈ 0.408 µM) | 0.12 µg/mL (≈ 0.196 µM) | – | – | Range [19]: 8 µg/mL; MIC50 [20]: 4 µg/mL (≈ 6.53 µM); MIC90 [20]: 8 µg/mL (≈ 13.1 µM); Range [21]: 8 µg/mL; MIC [15]: 1 µg/mL (≈ 1.63 µM); ED50 [22]: 3 mg/kg
8 | CN[C@H](CC(C)C)C(=O)N[C@H]1C(=O)N[C@@H](CC(N)=O)C(=O)N[C@H]2C(=O)N[C@H]3C(=O)N[C@H](C(=O)N[C@H](C(=O)O)c4cc(O)cc(O)c4-c4cc3ccc4O)[C@H](O)c3ccc(c(Cl)c3)Oc3cc2cc(c3O[C@@H]2O[C@H](CO)[C@@H](O)[C@H](O)[C@H]2O[C@H]2C[C@](C)(N)[C@H](O)[C@H](C)O2)Oc2ccc(cc2Cl)[C@H]1O [VANCOMYCIN] | – | > 64 µg/mL | – | > 64 µg/mL | – | – | 1 µg/mL (≈ 0.69 µM) | 2 µg/mL (≈ 1.38 µM) | MIC90 [23]: 4 µg/mL (≈ 2.76 µM); MIC50 [20]: 2 µg/mL (≈ 1.38 µM); Range [24]: 4 µg/mL; Activity [25]: 25%; Range [26]: 2 µg/mL; ED50 [22]: 1.5 mg/kg
